Assay results reported in ChEMBL document CHEMBL2086286, “Synthesis, antitumor, cytotoxic and antioxidant evaluation of some new pyrazolotriazines attached to antipyrine moiety” (Eur J Med Chem, 2012).
≈ marks a conversion by molar mass, not a printed value. Where “and” joins values, the source holds several entries; their conditions need not be identical. Equal values may be shown once. Calls of active or inactive are those of the source. The rule behind the calls is not given here.

Test system: HepG2
Assay: Cytotoxicity against human HepG2 cells after 96 hrs by MTT assay
Format: functional, cell-based
Details: HepG2, 96 h

Structure (SMILES)	IC50 [µg/mL]
Cc1nn2c(N)c(-c3nc4ccccc4s3)nnc2c1/N=N/c1c(C)n(C)n(-c2ccccc2)c1=O	225 (≈ 454 µM)
Cc1[nH]nc(NN=C2C(=O)CCCC2=O)c1/N=N/c1c(C)n(C)n(-c2ccccc2)c1=O	16.2 (≈ 37.3 µM)
Cc1[nH]nc(-n2nc(C(=O)c3ccccc3)sc2=N)c1/N=N/c1c(C)n(C)n(-c2ccccc2)c1=O	186 (≈ 373 µM)
CC1=NNC(=O)/C1=N/Nc1n[nH]c(C)c1/N=N/c1c(C)n(C)n(-c2ccccc2)c1=O	202 (≈ 480 µM)
Cc1nn2c(N)c(C#N)nnc2c1/N=N/c1c(C)n(C)n(-c2ccccc2)c1=O	254 (≈ 654 µM)
CC(=O)c1nnc2c(/N=N/c3c(C)n(C)n(-c4ccccc4)c3=O)c(C)nn2c1C	39.3 (≈ 97.2 µM)
Cc1nn2c(nnc3c(C)n[nH]c32)c1/N=N/c1c(C)n(C)n(-c2ccccc2)c1=O	210 (≈ 521 µM)
CC(=O)C(=NNc1n[nH]c(C)c1/N=N/c1c(C)n(C)n(-c2ccccc2)c1=O)C(C)=O	174 (≈ 412 µM)
CCOC(=O)c1nnc2c(/N=N/c3c(C)n(C)n(-c4ccccc4)c3=O)c(C)nn2c1N	268 (≈ 616 µM)
Cc1[nH]nc(N)c1/N=N/c1c(C)n(C)n(-c2ccccc2)c1=O	79.1 (≈ 254 µM)
Cc1[nH]nc(N/N=C(/C#N)C(N)=C(C#N)C#N)c1/N=N/c1c(C)n(C)n(-c2ccccc2)c1=O	148 (≈ 325 µM)

Test system: not listed separately
Assay: Antioxidant activity assessed as ABTS free radical scavenging activity at 1 mg/mL by spectroscopic analysis
Format: functional
Details: not given
Method in brief: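 ABTS radical cation generated by reacting ABTS with MnO2 (25 mg/mL) in phosphate buffer pH 7, then centrifuged and filtered. Absorbance read at 734 nm before and after adding test sample (1 mg/mL in MeOH/buffer 1:1). % inhibition = [A(control) − A(test)]/A(control) × 100. Ascorbic acid (2 mM) as positive control; solvent blank without ABTS.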

Structure (SMILES)	inhibition [%]
Cc1nn2c(N)c(-c3nc4ccccc4s3)nnc2c1/N=N/c1c(C)n(C)n(-c2ccccc2)c1=O	17.2
Cc1[nH]nc(NN=C2C(=O)CCCC2=O)c1/N=N/c1c(C)n(C)n(-c2ccccc2)c1=O	40
Cc1[nH]nc(-n2nc(C(=O)c3ccccc3)sc2=N)c1/N=N/c1c(C)n(C)n(-c2ccccc2)c1=O	15.7
CC1=NNC(=O)/C1=N/Nc1n[nH]c(C)c1/N=N/c1c(C)n(C)n(-c2ccccc2)c1=O	16.1
Cc1nn2c(N)c(C#N)nnc2c1/N=N/c1c(C)n(C)n(-c2ccccc2)c1=O	15.9
CC(=O)c1nnc2c(/N=N/c3c(C)n(C)n(-c4ccccc4)c3=O)c(C)nn2c1C	27.5
Cc1nn2c(nnc3c(C)n[nH]c32)c1/N=N/c1c(C)n(C)n(-c2ccccc2)c1=O	16.1
CC(=O)C(=NNc1n[nH]c(C)c1/N=N/c1c(C)n(C)n(-c2ccccc2)c1=O)C(C)=O	25.8
CCOC(=O)c1nnc2c(/N=N/c3c(C)n(C)n(-c4ccccc4)c3=O)c(C)nn2c1N	17.6
Cc1[nH]nc(N)c1/N=N/c1c(C)n(C)n(-c2ccccc2)c1=O	28.4
Cc1[nH]nc(N/N=C(/C#N)C(N)=C(C#N)C#N)c1/N=N/c1c(C)n(C)n(-c2ccccc2)c1=O	9.86

Test system: Vero
Assay: Cytotoxicity against African green monkey Vero cells after 96 hrs by MTT assay
Format: cell-based
Details: Chlorocebus sabaeus

Structure (SMILES)	IC50 [µg/mL]
Cc1nn2c(N)c(-c3nc4ccccc4s3)nnc2c1/N=N/c1c(C)n(C)n(-c2ccccc2)c1=O	244 (≈ 491 µM)
Cc1[nH]nc(NN=C2C(=O)CCCC2=O)c1/N=N/c1c(C)n(C)n(-c2ccccc2)c1=O	24.8 (≈ 57.1 µM)
Cc1[nH]nc(-n2nc(C(=O)c3ccccc3)sc2=N)c1/N=N/c1c(C)n(C)n(-c2ccccc2)c1=O	210 (≈ 421 µM)
CC1=NNC(=O)/C1=N/Nc1n[nH]c(C)c1/N=N/c1c(C)n(C)n(-c2ccccc2)c1=O	214 (≈ 508 µM)
Cc1nn2c(N)c(C#N)nnc2c1/N=N/c1c(C)n(C)n(-c2ccccc2)c1=O	301 (≈ 775 µM)
CC(=O)c1nnc2c(/N=N/c3c(C)n(C)n(-c4ccccc4)c3=O)c(C)nn2c1C	33.1 (≈ 81.8 µM)
Cc1nn2c(nnc3c(C)n[nH]c32)c1/N=N/c1c(C)n(C)n(-c2ccccc2)c1=O	276 (≈ 687 µM)
CC(=O)C(=NNc1n[nH]c(C)c1/N=N/c1c(C)n(C)n(-c2ccccc2)c1=O)C(C)=O	199 (≈ 472 µM)
CCOC(=O)c1nnc2c(/N=N/c3c(C)n(C)n(-c4ccccc4)c3=O)c(C)nn2c1N	284 (≈ 653 µM)
Cc1[nH]nc(N)c1/N=N/c1c(C)n(C)n(-c2ccccc2)c1=O	80.3 (≈ 258 µM)
Cc1[nH]nc(N/N=C(/C#N)C(N)=C(C#N)C#N)c1/N=N/c1c(C)n(C)n(-c2ccccc2)c1=O	212 (≈ 467 µM)

Test system: WI-38
Assay: Cytotoxicity against human WI38 cells after 96 hrs by MTT assay
Format: functional, cell-based
Details: WI-38, 96 h

Structure (SMILES)	IC50 [µg/mL]
Cc1nn2c(N)c(-c3nc4ccccc4s3)nnc2c1/N=N/c1c(C)n(C)n(-c2ccccc2)c1=O	199 (≈ 400 µM)
Cc1[nH]nc(NN=C2C(=O)CCCC2=O)c1/N=N/c1c(C)n(C)n(-c2ccccc2)c1=O	19.8 (≈ 45.6 µM)
Cc1[nH]nc(-n2nc(C(=O)c3ccccc3)sc2=N)c1/N=N/c1c(C)n(C)n(-c2ccccc2)c1=O	171 (≈ 343 µM)
CC1=NNC(=O)/C1=N/Nc1n[nH]c(C)c1/N=N/c1c(C)n(C)n(-c2ccccc2)c1=O	300 (≈ 713 µM)
Cc1nn2c(N)c(C#N)nnc2c1/N=N/c1c(C)n(C)n(-c2ccccc2)c1=O	377 (≈ 971 µM)
CC(=O)c1nnc2c(/N=N/c3c(C)n(C)n(-c4ccccc4)c3=O)c(C)nn2c1C	40.3 (≈ 99.6 µM)
Cc1nn2c(nnc3c(C)n[nH]c32)c1/N=N/c1c(C)n(C)n(-c2ccccc2)c1=O	311 (≈ 772 µM)
CC(=O)C(=NNc1n[nH]c(C)c1/N=N/c1c(C)n(C)n(-c2ccccc2)c1=O)C(C)=O	189 (≈ 446 µM)
CCOC(=O)c1nnc2c(/N=N/c3c(C)n(C)n(-c4ccccc4)c3=O)c(C)nn2c1N	367 (≈ 843 µM)
Cc1[nH]nc(N)c1/N=N/c1c(C)n(C)n(-c2ccccc2)c1=O	73.1 (≈ 235 µM)
Cc1[nH]nc(N/N=C(/C#N)C(N)=C(C#N)C#N)c1/N=N/c1c(C)n(C)n(-c2ccccc2)c1=O	176 (≈ 387 µM)

Test system: not listed separately
Assay: Cytotoxicity against mouse EAC after 2 hrs by trypan blue staining based hemocytometer analysis
Format: functional, Ehrlich
Details: not given
Method in brief: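 Ehrlich ascites cells aspirated aseptically from the peritoneal cavity of a donor animal. Held in RPMI with 10% FBS at 37 °C, 5% CO2 for 2 h with compound at 25, 50 and 100 µg, final DMSO 0.1%. Dead cells counted by trypan blue staining on a hemocytometer; DMSO-only control viability exceeded 95%. 5-Fluorouracil as reference.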

Structure (SMILES)	ED25 [µg]	ED100 [µg]
Cc1nn2c(N)c(-c3nc4ccccc4s3)nnc2c1/N=N/c1c(C)n(C)n(-c2ccccc2)c1=O	26.63	64
Cc1[nH]nc(NN=C2C(=O)CCCC2=O)c1/N=N/c1c(C)n(C)n(-c2ccccc2)c1=O	0.88	80
Cc1[nH]nc(-n2nc(C(=O)c3ccccc3)sc2=N)c1/N=N/c1c(C)n(C)n(-c2ccccc2)c1=O	39.36	60.5
CC1=NNC(=O)/C1=N/Nc1n[nH]c(C)c1/N=N/c1c(C)n(C)n(-c2ccccc2)c1=O	26.63	63.3
Cc1nn2c(N)c(C#N)nnc2c1/N=N/c1c(C)n(C)n(-c2ccccc2)c1=O	34.26	62
CC(=O)c1nnc2c(/N=N/c3c(C)n(C)n(-c4ccccc4)c3=O)c(C)nn2c1C	11.01	73.9
Cc1nn2c(nnc3c(C)n[nH]c32)c1/N=N/c1c(C)n(C)n(-c2ccccc2)c1=O	34.69	61
CC(=O)C(=NNc1n[nH]c(C)c1/N=N/c1c(C)n(C)n(-c2ccccc2)c1=O)C(C)=O	15.59	70
CCOC(=O)c1nnc2c(/N=N/c3c(C)n(C)n(-c4ccccc4)c3=O)c(C)nn2c1N	28.02	65.3
Cc1[nH]nc(N)c1/N=N/c1c(C)n(C)n(-c2ccccc2)c1=O	1.71	79.3
Cc1[nH]nc(N/N=C(/C#N)C(N)=C(C#N)C#N)c1/N=N/c1c(C)n(C)n(-c2ccccc2)c1=O	64.48	38

Same assay, conditions: ehrlich

Structure (SMILES)	IC50
Cc1nn2c(N)c(-c3nc4ccccc4s3)nnc2c1/N=N/c1c(C)n(C)n(-c2ccccc2)c1=O	93.8 µg and 49 µg
Cc1[nH]nc(NN=C2C(=O)CCCC2=O)c1/N=N/c1c(C)n(C)n(-c2ccccc2)c1=O	98.8 µg and 63.3 µg
Cc1[nH]nc(-n2nc(C(=O)c3ccccc3)sc2=N)c1/N=N/c1c(C)n(C)n(-c2ccccc2)c1=O	90.7 µg
CC1=NNC(=O)/C1=N/Nc1n[nH]c(C)c1/N=N/c1c(C)n(C)n(-c2ccccc2)c1=O	93 µg and 45.5 µg
Cc1nn2c(N)c(C#N)nnc2c1/N=N/c1c(C)n(C)n(-c2ccccc2)c1=O	91.9 µg and 42.8 µg
CC(=O)c1nnc2c(/N=N/c3c(C)n(C)n(-c4ccccc4)c3=O)c(C)nn2c1C	96.7 µg and 55.5 µg
Cc1nn2c(nnc3c(C)n[nH]c32)c1/N=N/c1c(C)n(C)n(-c2ccccc2)c1=O	92.1 µg and 43 µg
CC(=O)C(=NNc1n[nH]c(C)c1/N=N/c1c(C)n(C)n(-c2ccccc2)c1=O)C(C)=O	95 µg and 54.1 µg
CCOC(=O)c1nnc2c(/N=N/c3c(C)n(C)n(-c4ccccc4)c3=O)c(C)nn2c1N	94 µg and 47 µg
Cc1[nH]nc(N)c1/N=N/c1c(C)n(C)n(-c2ccccc2)c1=O	97 µg and 58 µg

Test system: Nucleic Acid
Assay: Protective activity against bleomycin-iron complex-induced DNA damage at 0.1 mg/ml after 1 hr
Format: nucleic-acid assay
Details: not given
Method in brief: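 Final reaction mixture: DNA 0.2 mg/mL, bleomycin 0.05 mg/mL, FeCl3 0.025 mM, MgCl2 5 mM, KH2PO4/KOH pH 7.0 30 mM, and test sample 0.1 mg/mL (in MeOH) or ascorbic acid 0.24 mM. Incubated 1 h at 37 °C, stopped with EDTA. DNA damage measured by adding 1% TBA and 25% HCl, heating 15 min at 80 °C, then reading absorbance.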

Structure (SMILES)	Activity
Cc1[nH]nc(NN=C2C(=O)CCCC2=O)c1/N=N/c1c(C)n(C)n(-c2ccccc2)c1=O	Active

Test system: MCF7
Assay: Cytotoxicity against human MCF7 cells after 96 hrs by MTT assay
Format: functional, cell-based
Details: MCF7, 96 h

Structure (SMILES)	IC50 [µg/mL]
Cc1nn2c(N)c(-c3nc4ccccc4s3)nnc2c1/N=N/c1c(C)n(C)n(-c2ccccc2)c1=O	186 (≈ 374 µM)
Cc1[nH]nc(NN=C2C(=O)CCCC2=O)c1/N=N/c1c(C)n(C)n(-c2ccccc2)c1=O	29.9 (≈ 68.8 µM)
Cc1[nH]nc(-n2nc(C(=O)c3ccccc3)sc2=N)c1/N=N/c1c(C)n(C)n(-c2ccccc2)c1=O	210 (≈ 420 µM)
CC1=NNC(=O)/C1=N/Nc1n[nH]c(C)c1/N=N/c1c(C)n(C)n(-c2ccccc2)c1=O	393 (≈ 935 µM)
Cc1nn2c(N)c(C#N)nnc2c1/N=N/c1c(C)n(C)n(-c2ccccc2)c1=O	452 (≈ 1160 µM)
CC(=O)c1nnc2c(/N=N/c3c(C)n(C)n(-c4ccccc4)c3=O)c(C)nn2c1C	30.6 (≈ 75.7 µM)
Cc1nn2c(nnc3c(C)n[nH]c32)c1/N=N/c1c(C)n(C)n(-c2ccccc2)c1=O	411 (≈ 1020 µM)
CC(=O)C(=NNc1n[nH]c(C)c1/N=N/c1c(C)n(C)n(-c2ccccc2)c1=O)C(C)=O	214 (≈ 507 µM)
CCOC(=O)c1nnc2c(/N=N/c3c(C)n(C)n(-c4ccccc4)c3=O)c(C)nn2c1N	420 (≈ 965 µM)
Cc1[nH]nc(N)c1/N=N/c1c(C)n(C)n(-c2ccccc2)c1=O	84.7 (≈ 272 µM)
Cc1[nH]nc(N/N=C(/C#N)C(N)=C(C#N)C#N)c1/N=N/c1c(C)n(C)n(-c2ccccc2)c1=O	192 (≈ 422 µM)
